In ChEMBL document CHEMBL1139755, “Synthesis and in vitro antibacterial activity of novel methylamino piperidinyl oxazolidinones” (2007):

Columns and labels:
Bacillus subtilis = test: Antibacterial activity against Bacillus subtilis ATCC 6633 by broth microdilution method; assay type: functional
Outline: (§1)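 Endpoint is the minimum inhibitory concentration, determined by broth microdilution against a panel of susceptible Gram-positive strains. Values are reported as a range spanning two concentrations (for example 8–16). Values above the top concentration tested are given as >16.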

[1] = test system: Staphylococcus epidermidis; test: Antibacterial activity against Staphylococcus epidermidis ATCC 12228 by broth microdilution method; assay type: functional; outline: as §1
Enterococcus faecalis [2] = test: Antibacterial activity against Enterococcus faecalis ATCC 29212 by broth microdilution method; assay type: functional; outline: as §1
Enterococcus faecalis [3] = test: Antibacterial activity against Enterococcus faecalis ATCC 14506 by broth microdilution method; assay type: functional; outline: as §1
Staphylococcus aureus [4] = test: Antibacterial activity against Staphylococcus aureus ATCC 33591 by broth microdilution method; assay type: functional; outline: as §1
Staphylococcus aureus [5] = test: Antibacterial activity against Staphylococcus aureus ATCC 29213 by broth microdilution method; assay type: functional; outline: as §1
Staphylococcus aureus [6] = test: Antibacterial activity against Staphylococcus aureus ATCC 33592 by broth microdilution method; assay type: functional; outline: as §1
Enterococcus faecalis [7] = test: Antibacterial activity against multidrug resistant Enterococcus faecalis ATCC 700802 by broth microdilution method; assay type: functional
Enterococcus faecium = test: Antibacterial activity against vancomycin-resistant Enterococcus faecium ATCC 700221 by broth microdilution method; assay type: functional
Staphylococcus aureus [8] = test: Antibacterial activity against Staphylococcus aureus ATCC 25923 by broth microdilution method; assay type: functional; outline: as §1
Staphylococcus aureus [9] = test: Antibacterial activity against linezolid-resistant Staphylococcus aureus NRS 119 by broth microdilution method; assay type: functional
Outline: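 Linezolid-resistant S. aureus strain obtained from NARSA; minimum inhibitory concentration found by broth microdilution and reported as a concentration range.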

Staphylococcus aureus [10] = test: Antibacterial activity against methicillin-resistant Staphylococcus aureus ATCC 700699 by broth microdilution method; assay type: functional
Streptococcus pneumoniae = test: Antibacterial activity against multidrug-resistant Streptococcus pneumoniae ATCC 700904 by broth microdilution method; assay type: functional
[11] = test system: Staphylococcus epidermidis; test: Antibacterial activity against Staphylococcus epidermidis ATCC 155 by broth microdilution method; assay type: functional; outline: as §1
Streptococcus pyogenes = test: Antibacterial activity against Streptococcus pyogenes ATCC 14289 by broth microdilution method

Measured: MIC

CC(=O)NC[C@H]1CN(c2ccc(N(C)C3CCN(C(=O)/C=C/c4ccc5c(c4)OCO5)CC3)c(F)c2)C(=O)O1
2 µg/mL: Bacillus subtilis
8 µg/mL: [1] | Enterococcus faecalis [2] | Staphylococcus aureus [4]
> 16 µg/mL: Enterococcus faecalis [3] | Staphylococcus aureus [5] | Staphylococcus aureus [6] | Enterococcus faecalis [7] | Enterococcus faecium | Staphylococcus aureus [8] | Staphylococcus aureus [9] | Staphylococcus aureus [10] | Streptococcus pneumoniae | [11] | Streptococcus pyogenes

CC(=O)NC[C@H]1CN(c2ccc(N3CCN(C(=O)CO)CC3)c(F)c2)C(=O)O1 [EPEREZOLID]
2 µg/mL: [1] | Enterococcus faecalis [2] | Enterococcus faecalis [3] | Staphylococcus aureus [5] | Staphylococcus aureus [8]
> 16 µg/mL: Staphylococcus aureus [9]
0.25 µg/mL: Streptococcus pneumoniae | Streptococcus pyogenes
1 µg/mL: Staphylococcus aureus [4] | Enterococcus faecalis [7] | Staphylococcus aureus [10]
0.5 µg/mL: Bacillus subtilis

CC(=O)NC[C@H]1CN(c2ccc(N(C)C3CCN(C(=O)/C=C/c4ccc(O)cc4)CC3)c(F)c2)C(=O)O1
4 µg/mL: Enterococcus faecalis [2] | Staphylococcus aureus [10]
> 16 µg/mL: Enterococcus faecalis [3] | Staphylococcus aureus [5] | Staphylococcus aureus [6] | Staphylococcus aureus [9]
8 µg/mL: [1] | Staphylococcus aureus [4] | Enterococcus faecalis [7] | Enterococcus faecium | Staphylococcus aureus [8] | Streptococcus pneumoniae | [11] | Streptococcus pyogenes
2 µg/mL: Bacillus subtilis

CC(=O)NC[C@H]1CN(c2ccc(N(C)C3CCN(C(=O)/C=C/c4ccc([N+](=O)[O-])o4)CC3)c(F)c2)C(=O)O1
0.25 µg/mL: Streptococcus pneumoniae | [11]
0.5 µg/mL: Bacillus subtilis
4 µg/mL: Enterococcus faecalis [3]
2 µg/mL: Enterococcus faecalis [2] | Staphylococcus aureus [5] | Staphylococcus aureus [8] | Staphylococcus aureus [9] | Streptococcus pyogenes
8 µg/mL: Enterococcus faecalis [7]
1 µg/mL: [1] | Staphylococcus aureus [4] | Staphylococcus aureus [6] | Enterococcus faecium | Staphylococcus aureus [10]

CC(=O)NC[C@H]1CN(c2ccc(N(C)C3CCN(C(=O)/C=C/C4CCCCC4)CC3)c(F)c2)C(=O)O1
4 µg/mL: Staphylococcus aureus [10]
8 µg/mL: Bacillus subtilis | Enterococcus faecalis [3] | Staphylococcus aureus [5] | Staphylococcus aureus [6] | Enterococcus faecalis [7] | Enterococcus faecium | Staphylococcus aureus [8] | Streptococcus pneumoniae | [11]
> 16 µg/mL: [1] | Enterococcus faecalis [2] | Staphylococcus aureus [4] | Staphylococcus aureus [9] | Streptococcus pyogenes

CC(=O)NC[C@H]1CN(c2ccc(N(C)C3CCN(C(=O)/C=C/c4ccc([N+](=O)[O-])cc4)CC3)c(F)c2)C(=O)O1
8 µg/mL: [1] | Staphylococcus aureus [10] | [11]
4 µg/mL: Bacillus subtilis
> 16 µg/mL: Enterococcus faecalis [2] | Enterococcus faecalis [3] | Staphylococcus aureus [4] | Staphylococcus aureus [5] | Staphylococcus aureus [6] | Enterococcus faecalis [7] | Enterococcus faecium | Staphylococcus aureus [8] | Staphylococcus aureus [9] | Streptococcus pneumoniae | Streptococcus pyogenes
